What all share (type): ADME, organism-based
Series [1] in a line: Plasma clearance in iv/po dosed Sprague-Dawley rat. The gist of the method:
(§1)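 Male Sprague-Dawley rats dosed by intravenous and by oral routes. Pharmacokinetic parameters are derived from these studies.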

Series [2] is described as follows: Half life in iv/po dosed Sprague-Dawley rat. The note with it: in vivo. Summed up: as §1
A short description of series [3]: Volume of distribution at steady state in iv/po dosed Sprague-Dawley rat. The settings on record: in vivo, read-out: Vdss. Summed up:
as §1

Series [4] in a line: Oral bioavailability in Sprague-Dawley rat. The settings on record: in vivo. The gist of the method: as §1

Structures are written as SMILES. Some results are limits rather than exact numbers.

A word on the half-life: it is the time in which the quantity being followed falls by half. Lower therefore signals fast loss. In general, bioavailability refers to the share of a dose that reaches the circulation, judged against a reference dose that is usually intravenous. On to `CN(C)[C@@H]1CCc2cc(N3CC[C@H](NS(=O)(=O)c4ccc5cc(Cl)ccc5c4)C3=O)ccc21`, for which the clearance in series [1] is 7.6 mL/min/kg. The half-life in series [2] was 3.4 h. Further, the Vd in series [3] came to 1.7 L/kg. In series [4], this compound showed a bioavailability of 27%.
In the same order, the values of `O=C1[C@@H](NS(=O)(=O)c2ccc3cc(Cl)ccc3c2)CCN1c1ccc([C@@H]2CCCN2)cc1F` are 2.8 mL/min/kg, 7.5 h, 1.7 L/kg and 38%.
As for `O=C1[C@@H](NS(=O)(=O)c2ccc3cc(Cl)ccc3c2)CCN1c1ccc([C@H]2CCCN2)cc1F`, the clearance in series [1] amounted to 2.6 mL/min/kg. This compound showed a half-life in series [2] of 10.2 h. Further, the Vd in series [3] turned out to be 1.9 L/kg. Moreover, in series [4], the bioavailability was found to be 25%.
In the same order, the values of `CN(C)[C@H]1CCc2cc(N3CC[C@H](NS(=O)(=O)c4ccc5cc(Cl)ccc5c4)C3=O)ccc21` are 6 mL/min/kg, 4.4 h, 2 L/kg and 61%.
As to `CN[C@@H](C)c1ccc(N2CC[C@H](NS(=O)(=O)c3ccc4cc(Cl)ccc4c3)C2=O)c(F)c1`, the bioavailability in series [4] is greater than 10%.
`CN(C)C1CCc2cc(N3CC[C@H](NS(=O)(=O)/C=C/c4ccc(Cl)s4)C3=O)ccc21` (mixture of isomers) yielded a clearance in series [1] of 9.5 mL/min/kg. This compound showed a half-life in series [2] of 1.7 h. In series [3], the Vd stood at 1.1 L/kg. This compound also showed a bioavailability in series [4] of 57%.
In series [1], `CNC1CCc2cc(N3CC[C@H](NS(=O)(=O)/C=C/c4ccc(Cl)s4)C3=O)ccc21` (mixture of isomers) came in with a clearance of 2.2 mL/min/kg. In series [2], this compound had a half-life of 5.4 h. In series [3], the Vd stood at 0.9 L/kg.
Take `CNC1CCc2cc(N3CC[C@H](NS(=O)(=O)c4ccc5cc(Cl)ccc5c4)C3=O)ccc21` (mixture of isomers): the clearance in series [1] was 2.5 mL/min/kg. The same compound gave a half-life in series [2] of 12.4 h. Moreover, the Vd in series [3] turned out to be 2.4 L/kg. Moreover, the bioavailability in series [4] was found to be 25%.
In the same order, the values of `CN1CCCC1c1ccc(N2CC[C@H](NS(=O)(=O)/C=C/c3ccc(Cl)s3)C2=O)c(F)c1` (mixture of isomers) are 11 mL/min/kg, 1.4 h, 0.8 L/kg and 41%.
In the same order, the values of `O=C1[C@@H](NS(=O)(=O)/C=C/c2ccc(Cl)s2)CCN1c1ccc(C2CCCN2)cc1F` (mixture of isomers) are 2.8 mL/min/kg, 3.4 h, 0.7 L/kg and 52%.
In the same order, the values of `O=C1[C@@H](NS(=O)(=O)c2ccc3cc(Cl)ccc3c2)CCN1c1ccc(C2CCCN2)cc1F` (mixture of isomers) are 2.7 mL/min/kg, 9 h, 1.9 L/kg and 24%.
Regarding `O=C1[C@@H](NS(=O)(=O)c2ccc3c(Cl)c[nH]c3c2)CCN1c1ccc(C2CCCN2)cc1F` (mixture of isomers), the clearance in series [1] was determined as 1.3 mL/min/kg. In series [2], the half-life is 11 h. The Vd in series [3] was determined as 0.8 L/kg. In addition, the bioavailability in series [4] is less than 1%.
